# Screening data deposited in PubChem by Johns Hopkins Ion Channel Center.
# A selection: hits, their analogues and other compounds. The true share with any hit is near 2.9%.
# TRPC4 potent – allosterically enhances the mouse TRPC4 cation channel; HEK293 TRPC4beta/mu-opioid, DAMGO EC20, Fluo-4 Ca2+ flux; hits give high values; B-score at 10 µM; 310,000 compounds, 0.42% hits; AID 2227;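 active = B-score of calcium response area above 5 SD of library B-scores, with initial fluorescence ratio within 5 SD of library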;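 note: B-score of integrated fluorescence ratio over time as area under calcium response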
# TRPC4 agonist – activators of mouse TRPC4 channel; HEK293 TRPC4beta/mu-opioid, Fluo4 calcium fluorescence; hits give high values; Q9QUQ5; B-score at 10 µM; AID 2237; 310,000 compounds, 0.49% hits;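 active = B-score above 5 SD of library B-scores, and initial fluorescence ratio not above library mean plus 5 SD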;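 note: positive B-score marks a calcium rise read as TRPC4 activation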
#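 Assay system – TRPC4beta and mu-opioid receptor HEK293 stable cells · Measured by – Fluo4 fluorescence, kinetic · Schedule – dye loading 45 min room temperature, 110 s kinetic read · Read-out – B-scored integrated calcium fluorescence ratio · Controls – buffer and maximal DAMGO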
# Kir21 inh – inhibitors of mouse Kir2.1 inward-rectifier potassium channel | HEK293-Kir2.1, FluxOR thallium flux fluorescence; hits give low values | B-score at 10 µM | AID 1672 | P35561 | 310,000 compounds, 0.85% hits;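 active = fluorescence ratio B-score at or below minus 3 SD of library scores, with starting-brightness B-score within 2 SD, cut at about -4.2 in these data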;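 note: channel flux triggered by added potassium and thallium sulfate stimulus; B-score of peak minus minimum fluorescence over baseline after thallium stimulus; more negative B-score means stronger Kir2.1 block with less thallium influx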
# Target sequence (P35561 whole entry, looked up): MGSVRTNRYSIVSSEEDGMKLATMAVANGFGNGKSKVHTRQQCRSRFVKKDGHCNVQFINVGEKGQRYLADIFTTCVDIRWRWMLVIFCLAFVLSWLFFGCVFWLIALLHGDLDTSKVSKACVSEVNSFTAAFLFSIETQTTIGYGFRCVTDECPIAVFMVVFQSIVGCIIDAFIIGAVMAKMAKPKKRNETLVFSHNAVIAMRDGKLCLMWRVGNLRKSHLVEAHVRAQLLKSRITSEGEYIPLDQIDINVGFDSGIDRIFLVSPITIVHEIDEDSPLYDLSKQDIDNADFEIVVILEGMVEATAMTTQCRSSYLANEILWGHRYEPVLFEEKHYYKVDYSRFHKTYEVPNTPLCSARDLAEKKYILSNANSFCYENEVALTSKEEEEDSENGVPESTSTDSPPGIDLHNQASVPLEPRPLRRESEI
# TRPC6 act – mouse TRPC6 channel activation. HEK293-TRPC6 membrane potential dye fluorescence; hits give high values. 310,000 compounds, 0.13% hits. B-score at 10 µM;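 active = B-score of the integrated fluorescence ratio above library mean plus 3 SD, and starting fluorescence ratio within library mean plus 5 SD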;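 note: higher score means more depolarization so channel activation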
# TRPC6 inhibitor – blocks the mouse TRPC6 cation channel. HEK293-TRPC6, membrane potential dye, ACh-evoked depolarization; hits give low values. 310,000 compounds, 1.1% hits. B-score at 10 µM;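 active = B-score under library mean minus 3 SD, initial fluorescence not abnormally high, positive integrated signal ratio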;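 note: B-score derived from integrated fluorescence ratio over the kinetic read; more negative B-score means stronger inhibition of depolarization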
# TRPC4 block – inhibitors of mouse TRPC4 channel; B-score at 10 µM; AID 2247; 300,000 compounds, 0.39% hits; HEK293 TRPC4beta/mu-opioid, DAMGO-evoked Fluo4 calcium flux; hits give low values;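 active = B-score over 3 SD under the library average, no early fluorescence shift, positive overall ratio signal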
#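 Signal: kinetic Fluo4 fluorescence imaging of calcium influx. Material: stable TRPC4beta/mu-opioid receptor HEK293 cells. Probe or stimulus: DAMGO in two steps, submaximal then maximal.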
# TRPC4 sel inh 2 – mouse TRPC4 off-target activity of TRPC6 inhibitors, second screen; AID 2776; inhibition, % at 10 µM; HEK293 TRPC4/MOR, membrane potential dye fluorescence; channel activated by saturating DAMGO dose; 920 compounds, 42% hits; shares compounds with TRPC6 inhibitor;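 active = compounds whose fluorescence signal differed from control wells by over 3 SD, either direction, in both duplicate plates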
# TRPC4 spec – tests whether TRPC6 inhibitors also affect mouse TRPC4; shares compounds with TRPC6 inhibitor; HEK293 TRPC4/mu-opioid, membrane potential fluorescence; activity change, negative = inhibition, % at 10 µM; 920 compounds, 61% hits; AID 2777;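 active = rise or fall in signal beyond 3 SD of buffer-only wells in both replicate plates, either sign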;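 note: integrated kinetic ratio of fluorescence range over baseline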
# HEK293 MPD ctr 2-1 – second counter-screen for TRPC6 inhibitors: parental HEK293 cells; 920 compounds, 31% hits; shares compounds with TRPC6 inhibitor; parental HEK293 membrane potential dye fluorescence; maximal acetylcholine challenge after compound addition; signal change vs control, % at 10 µM;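 active = membrane potential signal moving either way by over 3 SD of the maximum-effect control, in both duplicate plates, meaning non-specific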
# HEK293 MPD ctr-1 – counter-screen for TRPC6 inhibitors: effect in parental HEK293 cells; shares compounds with TRPC6 inhibitor; parental HEK293 membrane potential dye fluorescence; membrane potential signal change, % at 10 µM; 920 compounds, 60% hits; AID 2780;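 active = membrane potential signal shifting up or down by more than 3 SD of buffer-only wells, on both duplicate plates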
# HEK293 MPD ctr-2 – checks TRPC6 modulator effects in parental HEK293 cells | membrane potential signal change, % at 10 µM | 2,400 compounds, 51% hits | membrane potential dye fluorescence | shares compounds with TRPC6 inhibitor | AID 488924;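 active = membrane potential signal moves up or down beyond 5 SD from buffer-only wells, on both duplicate plates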
# HEK293 MPD ctr 2-2 – parental HEK293 nonspecific activity of TRPC6 modulators, second screen | inhibition, % at 10 µM | 2,400 compounds, 14% hits | shares compounds with TRPC6 inhibitor | membrane potential dye fluorescence; after compound, maximal acetylcholine stimulation;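 active = membrane potential signal drops by more than 5 SD from the mean control signal, in both duplicate plates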;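 note: plate controls were acetylcholine ECmax control wells for no effect and buffer only wells for full effect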
# TRPC4/MOR mod – mouse TRPC4 off-target activity of TRPC6 modulators. HEK293 TRPC4/mu-opioid, membrane potential fluorescence. percent change from control (negative = decrease, positive = increase), % at 10 µM. AID 488927. shares compounds with TRPC6 inhibitor. 2,400 compounds, 69% hits;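 active = membrane potential signal moved up or down beyond 5 SD of buffer control wells, in both duplicate plates, actives on both sides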;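 note: plate controls were assay buffer wells for no effect and DAMGO maximal-effect wells for full effect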
# TRPC4 ctr inh 2 – second check of whether TRPC6 modulators also affect mouse TRPC4 | shares compounds with TRPC6 inhibitor | HEK293 TRPC4/mu-opioid, membrane potential dye fluorescence; stimulated with maximal-effect DAMGO | inhibition, % at 10 µM | 2,400 compounds, 55% hits | AID 488928;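 active = drop in membrane potential signal beyond 5 SD of the control wells in both duplicate plates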;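 note: TRPC4 counter screen for TRPC6 hits run under conditions tuned for TRPC6 not TRPC4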
# TRPC6 block conf – mouse TRPC6 inhibitor confirmation. inhibition, % at 10 µM. AID 488960. shares compounds with TRPC6 inhibitor. HEK293-TRPC6, membrane potential dye, ACh-evoked depolarization. 3,300 compounds, 43% hits;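 active = fluorescence ratio falls more than 5 SD below the full-stimulation control mean, in both duplicate runs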;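 note: integrated fluorescence ratio of peak minus minimum over baseline after agonist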
# TRPC6 act conf – mouse TRPC6 activator confirmation. shares compounds with TRPC6 inhibitor. 2,800 compounds, 11% hits. HEK293-TRPC6 membrane potential dye fluorescence, FDSS. activation, % at 10 µM;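 active = ratio signal rise beyond 5 SD above unstimulated control wells' mean, seen in both duplicate runs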;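 note: plate controls were buffer EC0 wells for no effect and acetylcholine ECmax response for full effect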
# * = called active by the depositor; i = inactive; x = no result given.
SMILES,TRPC4 potent,TRPC4 agonist,Kir21 inh,TRPC6 act,TRPC6 inhibitor,TRPC4 block,HEK293 MPD ctr-2,HEK293 MPD ctr 2-2,TRPC4/MOR mod,TRPC4 ctr inh 2,TRPC6 block conf,TRPC6 act conf,others
Cc1cccc(C)c1NC(=O)CSC(=O)c1sc2ccccc2c1Cl,i,i,0.34,i,i,i,x,x,x,x,x,x,
CCOC(=O)c1ccc2[nH]cc(C(C)=O)c(=O)c2c1,i,i,0.18,i,-7.47*,i,x,x,x,x,i,i,TRPC4 sel inh 2=i;TRPC4 spec=-25.6%*;HEK293 MPD ctr 2-1=i;HEK293 MPD ctr-1=-422.5%*
N=c1n(CC(=O)c2cccs2)c2ccccc2n1Cc1ccccc1,i,i,-2.95,i,-9.73*,i,x,x,x,x,64.7%*,i,TRPC4 sel inh 2=33.0%*;TRPC4 spec=i;HEK293 MPD ctr 2-1=i;HEK293 MPD ctr-1=2.0%*
CN(C)S(=O)(=O)c1ccc(NC(=O)CN2CCN(c3ccccn3)CC2)cc1,i,i,0.41,i,i,i,x,x,x,x,x,x,
CCN(CC)S(=O)(=O)c1ccc(NC(=O)CCNC(=O)c2ccccc2)cc1,i,i,0.02,i,i,i,x,x,x,x,x,x,
COc1cc(OC)c2c3c(c(C4CCCCC4)nc2c1)CCC3,i,i,0.46,i,i,i,x,x,x,x,x,x,
Cc1ccc(-c2noc(CCC(=O)NCCN3CCOCC3)n2)cc1,i,i,0.04,i,i,i,x,x,x,x,x,x,
Cc1nnc(SCCn2c(N3CCN(C)CC3)nc3c2c(=O)n(C)c(=O)n3C)s1,i,i,-3.63,i,-13*,i,-231.0%*,96.5%*,-35.0%*,59.0%*,72.0%*,i,
O=[N+]([O-])c1cccc(S(=O)(=O)NCCc2cccs2)c1,i,i,-0.75,i,i,i,x,x,x,x,x,x,
COc1ccc(CN(C)C(=O)c2sccc2-c2ccccc2)c(OC)c1,i,i,-2.11,i,i,i,x,x,x,x,x,x,
C=CCn1c(SCCN2CCCC2)nc2c([nH]c3ccccc32)c1=O,17*,i,0.08,i,-8.6*,i,i,i,-17.5%*,65.5%*,53.0%*,i,
COc1ccc(Nc2c(-c3ccc(C)cc3)nc3cnccn23)cc1,i,i,-1.18,i,i,i,x,x,x,x,x,x,
Oc1c(/C=N/c2ccccn2)sc2ccccc12,i,i,-0.04,i,-9.12*,i,170.0%*,i,29.5%*,i,i,x,
NS(=O)(=O)c1cc(C(=O)NC2CCSc3ccccc32)ccc1Cl (stereo unspecified),i,i,-0.2,12.6*,i,i,122.5%*,i,32.0%*,i,i,70.5%*,
O=C(NCCSc1ncc(-c2ccc(F)cc2)[nH]1)c1ccc2c(c1)OCO2,i,i,-1.93,i,-5.79*,i,i,i,i,i,i,i,
O=C(c1cccc(C(=O)N2CCN(c3ccccc3F)CC2)n1)N1CCN(c2ccccc2F)CC1,i,i,-2.69,12.3*,-10.4*,i,141.5%*,i,29.0%*,64.0%*,88.0%*,129.5%*,
CCN1CCN(Cc2cc(=O)oc3cc4c(cc23)CCC4)CC1,i,i,-0.83,i,-5.07*,i,-70.0%*,i,-8.0%*,40.0%*,i,i,
COc1ccc(CN(C(=O)c2cc(=O)c3ccccc3o2)C2CCS(=O)(=O)C2)cc1 (stereo unspecified),i,i,0.56,i,i,i,x,x,x,x,x,x,
O=C1N/C(=N\S(=O)(=O)c2ccccc2)S/C1=C\c1cc([N+](=O)[O-])ccc1O,i,i,-1.64,26.7*,i,i,249.0%*,i,46.0%*,i,i,159.5%*,
CCCCNC(=O)c1cc2c(=O)n3cccc(C)c3nc2n(CCN2CCOCC2)c1=N,i,i,-1.72,i,-6.64*,i,x,x,x,x,i,i,TRPC4 sel inh 2=i;TRPC4 spec=i;HEK293 MPD ctr 2-1=-25.5%*;HEK293 MPD ctr-1=i
CC(=O)OC1C([N+]2(C)CCCCC2)C[C@H]2C3CC[C@H]4C[C@H](OC(C)=O)C([N+]5(C)CCCCC5)CC4(C)[C@H]3CCC12C (stereo partly specified),i,i,1.95,i,i,i,x,x,x,x,x,x,
CCOc1ccc(C2C(C(=O)c3ccco3)=C(O)C(=O)N2CCCn2ccnc2)cc1OC (stereo unspecified),i,i,0.83,i,i,i,x,x,x,x,x,x,
O=C1c2ccccc2C(=O)N1CCCc1nc(-c2ccccn2)no1,i,i,-0.7,i,-5*,i,i,i,i,i,i,i,
Cc1ccc(C(=O)Nc2nc3ccccc3n2CCN2CCCC2)cc1,i,i,-1.81,i,-11.2*,i,-130.5%*,74.0%*,-30.5%*,88.5%*,91.5%*,i,
CC(=O)Oc1c(/C=C(\C#N)C(N)=O)[nH]c2ccccc12,i,i,-4.98*,27*,i,i,657.0%*,i,169.5%*,i,i,170.0%*,
O=C(/C=C1\NCC2c3ccccc3CCN2C1=O)c1ccccc1 (stereo unspecified),i,i,0.85,i,-6.07*,i,171.0%*,i,13.5%*,i,72.0%*,x,
C=C(C)CSc1cc(C)nc2c(-c3ccccc3)c(C)nn12,i,i,0.03,i,i,i,x,x,x,x,x,x,
